# Laboratory results: ChEMBL document CHEMBL1124564, “Ester derivatives of 2,6-bis(1-pyrrolidinylmethyl)-4-benzamidophenol as short-acting antiarrhythmic agents. 1” (J Med Chem, 1989)
# Assays:
# Cavia porcellus = species on record: Cavia porcellus; test: Inhibition of acetylstrophantidin induced arrhythmia in guinea pig isolated right atria.; assay type: functional; details: read-out: ED50 (the source's name)
# Outline: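 Isolated atrium in prewarmed 37 °C Krebs on an isometric force transducer, tension about 500 mg, equilibrated 1 h. Arrhythmogen (ethanolic stock) added at 5.0 μg/mL, raised to 7.5 μg/mL after 30 min if no arrhythmia. After 45 min, compound given in incremental doses every 20 min. ED is the cumulative dose restoring sinus rhythm for at least 3 min.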
# [1] = Distribution coefficient of compound was determined in octanol-water system; assay type: physicochemical
# [2] = Biological half-life was evaluated in whole human blood; assay type: ADME, organism-based
# Outline: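 Fresh heparinized blood from male volunteers and compound in saline preincubated separately 5 min at 37 °C, then mixed 1:1 (final 25 μg/mL) and shaken at 37 °C for 0, 1, 2.5, 5.0, 10, 20, 30 and 60 min. Stopped with acetonitrile, proteins spun down, supernatant assayed by HPLC on phenyl column. Half-life is the time to 50% loss of compound.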
# Canis familiaris = species on record: Canis familiaris; test: Inhibition of ouabain induced arrhythmia in the dog.; assay type: functional, Canis lupus familiaris
# Outline: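 Adult male mongrel dogs (10–17 kg) under pentobarbital (30 mg/kg iv), intubated, spontaneous breathing, lead II ECG. Ouabain iv bolus: 40 μg/kg, then 20 μg/kg at 30 min, then 5–10 μg/kg every 15 min until stable ventricular arrhythmia (>95% ectopic complexes) lasted 15 min. Compound infused iv at 0.5 mg/kg per min until sinus rhythm held ≥10 min.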
Structure (SMILES),EC50 (Cavia porcellus) [µg/mL],Distribution coefficient [1],half-life [2] [min],Active dose (Canis familiaris) [mg/kg]
O=C(O)Cc1cc(CN2CCCC2)c(O)c(CN2CCCC2)c1,> 200,–,–,–
CC(C)OC(=O)CCc1cc(CN2CCCC2)c(O)c(CN2CCCC2)c1,4,0.62,–,–
CC(C)COC(=O)Cc1cc(CN2CCCC2)c(O)c(CN2CCCC2)c1,5,1.25,8.7,11.8
CCCCOC(=O)CCCc1cc(CN2CCCC2)c(O)c(CN2CCCC2)c1,0.33,12.8,0.77,–
CC(C)OC(=O)Cc1cc(CN2CCCC2)c(O)c(CN2CCCC2)c1,1,0.39,–,–
O=C(O)c1cc(CN2CCCC2)c(O)c(CN2CCCC2)c1,> 30,–,–,>60
CC(C)OC(=O)c1cc(CN2CCCC2)c(O)c(CN2CCCC2)c1,11.4,0.37,–,–
CC(C)COC(=O)CCCc1cc(CN2CCCC2)c(O)c(CN2CCCC2)c1,2,7.24,1.96,–
CCCCOC(=O)CCc1cc(CN2CCCC2)c(O)c(CN2CCCC2)c1,2.5,2,22.1,11
CCOC(=O)CCc1ccc(NC(=O)c2cc(CN3CCCC3)c(O)c(CN3CCCC3)c2)cc1,–,–,–,10.9
CCOC(=O)/C=C/c1ccc(NC(=O)c2cc(CN3CCCC3)c(O)c(CN3CCCC3)c2)cc1,–,–,–,17.5
CC(C)COC(=O)CCc1cc(CN2CCCC2)c(O)c(CN2CCCC2)c1,14,1.54,25.9,5
CCOC(=O)c1ccccc1NC(=O)c1cc(CN2CCCC2)c(O)c(CN2CCCC2)c1,–,–,–,1.75
CCOC(=O)Cc1cc(CN2CCCC2)c(O)c(CN2CCCC2)c1,17.2,0.18,–,>7.5
CC(C)COC(=O)c1cc(CN2CCCC2)c(O)c(CN2CCCC2)c1,2.3,1.47,–,–
CCCOC(=O)CCc1cc(CN2CCCC2)c(O)c(CN2CCCC2)c1,7,0.78,36.1,3
CCCOC(=O)Cc1cc(CN2CCCC2)c(O)c(CN2CCCC2)c1,10.3,0.43,18.5,8.8
CCC(C)OC(=O)c1cc(CN2CCCC2)c(O)c(CN2CCCC2)c1 (configuration not stated),6.7,1.12,–,6.8
O=C(O)CCc1cc(CN2CCCC2)c(O)c(CN2CCCC2)c1,> 1000,–,–,–
CCCCOC(=O)Cc1cc(CN2CCCC2)c(O)c(CN2CCCC2)c1,13.3,1.5,9.5,7.3
CCOC(=O)c1ccc(NC(=O)c2cc(CN3CCCC3)c(O)c(CN3CCCC3)c2)cc1,–,–,–,19
O=C(Nc1ccccc1)c1cc(CN2CCCC2)c(O)c(CN2CCCC2)c1,11,0.42,–,2.5
CCCOC(=O)CCCc1cc(CN2CCCC2)c(O)c(CN2CCCC2)c1,–,–,2.1,–
O=C(NCC1CCCCN1)c1cc(OCC(F)(F)F)ccc1OCC(F)(F)F (configuration not stated) [FLECAINIDE],6,13.71,–,2.3
CCN(CC)CC(=O)Nc1c(C)cccc1C [LIDOCAINE],6,19.19,–,10.1
